PGC1a acetyl inh: PGC1a acetylation modulation, inhibitor mode. U2OS PGC1a acetylation, AlphaScreen anti-acetyl-lysine; with virally co-expressed GCN5 acetyltransferase. inhibition, % at 15.6 µM. 0.17% of 350,000 active;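 active = every replicate shows inhibition of at least 40%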;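 also: 0% = neutral control wells and 100% = positive control wells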
CASP6 VEID inh: inhibitors of human caspase-6 | 0.53% of 350,000 active | AID 686996 | inhibition, % at 12.5 µM | purified caspase-6, Z-VEID-R110 cleavage fluorescence | P55212;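 active = mean inhibition across replicates at least about 35%, with every replicate also reaching that limit, limit read from the data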;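 also: 0% = median of neutral control wells and 100% = no fluorescence left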
rRNA inh HTS: selective bacterial rRNA inhibition in E. coli | E. coli WT GFP vs humanized-ribosome RFP mutants, fluorescence, 24 h; hits give low values; DMSO median 0, no signal -100 | GFP signal change (wild-type ribosome), % (test concentration not listed) | 1.6% of 350,000 active | AID 720706;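 active = significant combined selectivity score with lowered wild-type GFP, culture density cut under 30%, mutant RFP and density less affected; inactive = any of these conditions unmet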
S100A4 MyoIIA: S100A4-myosin IIA interaction inhibition; P26447; AID 652163; inhibition, % at 10.7 µM; 0.14% of 360,000 active; S100A4/TAMRA-MyoIIA peptide fluorescence polarization;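 active = mean inhibition of at least 70% across replicates, with every replicate also reaching that level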
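assay system = human S100A4 monomer with TAMRA-labelled myosin IIA peptide | also added = labelled myosin peptide probe, 5 nM | incubation = 5 min between mix addition and reading | control set = DMSO and TFP controls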
ARNT-TACC3 inh: disruptors of human ARNT/TACC3 interaction; inhibition, % at 9.99 µM; AlphaScreen His-ARNT PAS-B/GST-TACC3 binding, luminescence; TACC3 fragment carries E629A point mutation; AID 623870; 0.66% of 390,000 active;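 active = mean inhibition of replicates at least 50% and at least half of replicates each reaching 50%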;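 also: 0% = complete ARNT plus TACC3 wells and 100% = ARNT alone without TACC3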
ERAP1 inh: ERAP1 (human) enzyme inhibition; recombinant ERAP1, Leu-AMC fluorescence, 60 min; inhibition, % at 10.7 µM; 0.15% of 340,000 active;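 active = mean replicate inhibition of at least 30%, or all replicates individually reaching that 30% level; inactive = mean below 30% and not every replicate reaching it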;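 also: 0% = neutral control wells and 100% = L-leucinethiol positive control wells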
Target sequence (Q9NZ08 whole entry, looked up): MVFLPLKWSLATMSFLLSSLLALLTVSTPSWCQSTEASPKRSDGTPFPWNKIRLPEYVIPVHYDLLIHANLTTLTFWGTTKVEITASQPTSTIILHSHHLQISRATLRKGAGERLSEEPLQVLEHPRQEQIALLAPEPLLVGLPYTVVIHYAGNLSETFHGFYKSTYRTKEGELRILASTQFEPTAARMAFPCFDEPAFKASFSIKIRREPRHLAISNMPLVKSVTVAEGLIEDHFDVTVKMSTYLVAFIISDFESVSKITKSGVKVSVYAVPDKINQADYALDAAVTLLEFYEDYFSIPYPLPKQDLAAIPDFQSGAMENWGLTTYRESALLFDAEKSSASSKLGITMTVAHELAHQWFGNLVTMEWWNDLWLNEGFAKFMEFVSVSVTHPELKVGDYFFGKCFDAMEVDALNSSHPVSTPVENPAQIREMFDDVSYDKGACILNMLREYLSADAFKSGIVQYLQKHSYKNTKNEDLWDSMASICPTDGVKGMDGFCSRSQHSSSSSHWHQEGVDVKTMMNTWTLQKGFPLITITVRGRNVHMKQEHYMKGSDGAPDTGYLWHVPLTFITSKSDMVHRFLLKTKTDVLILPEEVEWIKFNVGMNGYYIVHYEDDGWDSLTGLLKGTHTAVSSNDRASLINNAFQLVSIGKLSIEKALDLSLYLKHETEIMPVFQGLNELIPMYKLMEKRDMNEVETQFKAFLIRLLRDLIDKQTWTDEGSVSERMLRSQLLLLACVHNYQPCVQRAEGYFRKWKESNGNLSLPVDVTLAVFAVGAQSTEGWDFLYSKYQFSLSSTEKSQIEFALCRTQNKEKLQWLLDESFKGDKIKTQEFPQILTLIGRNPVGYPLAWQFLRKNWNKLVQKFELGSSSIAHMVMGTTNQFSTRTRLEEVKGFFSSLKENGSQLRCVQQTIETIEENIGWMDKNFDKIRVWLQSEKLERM
* hit, by the source's call; . = no result given; + = active, no number. Compounds with a hit are over-represented: about 2.4% of the library has one in this group of screens.

SMILES | PGC1a acetyl inh | CASP6 VEID inh | rRNA inh HTS | S100A4 MyoIIA | ARNT-TACC3 inh | ERAP1 inh
CCCCCSc1nnc(C)c(=O)[nH]1 | 91* | 1 | -4 | -1 | -1 | 1
Cc1cc(C)c2c(=O)[nH]n(C3CCCCCC3)c2n1 | 88* | -1 | 19 | -27 | 17 | -2
CN(C)C(=O)c1ccc(-c2ccc([C@@H]3[C@@H](CO)N4CCCCN(CC5CC5)C[C@@H]34)cc2)cc1 | 1 | -2 | 8 | 109* | -2 | 5
CCc1cccc(NC(=O)CCS(=O)(=O)c2ccc(Br)cc2)c1 | 12 | 72* | 0 | -7 | 8 | 1
COc1ccccc1/C=C\C(=O)NCC(=O)N/N=C/c1ccc(O)cc1O | -6 | 6 | -29* | -1 | 54* | 2
COc1ccc(-c2nc(CN3CCCCC3c3nccn3C)c(C)o2)c(C)c1C (stereo unspecified) | 19 | 7 | -33* | -5 | 12 | 0
COc1ccc(N2CCN(c3ncnc4scc(-c5ccc(F)cc5)c34)CC2)cc1 | 6 | 3 | -24* | -5 | 9 | 5
C/C=C/c1cnc2c(c1)C(=O)N([C@H](C)CO)C[C@@H](C)[C@H](CN(C)Cc1ccncc1)O2 | 11 | 0 | -4 | -7 | -8 | 0
O=c1[nH]c(C2CCN(S(=O)(=O)c3ccc4c(c3)OCCO4)CC2)nc2c1nnn2Cc1c(F)cccc1Cl | . | -1 | -8 | -1 | -3 | 2
O=C(COC(=O)c1ccccc1C(=O)c1ccc(Cl)cc1)NCCc1ccccc1 | . | 0 | -29* | -4 | 3 | 1
C[C@@H]1CCCCO[C@H](CN(C)S(=O)(=O)c2cccs2)[C@@H](C)CN([C@@H](C)CO)C(=O)c2cc(NS(=O)(=O)c3cccs3)ccc2O1 | -3 | -1 | 4 | 103* | . | -2
C[C@@H]1CCCCO[C@@H](CN(C)C(=O)NC2CCCCC2)[C@H](C)CN([C@@H](C)CO)C(=O)c2cc(NS(=O)(=O)c3cn(C)cn3)ccc2O1 | . | 2 | -1 | 1 | -1 | -1
COc1ccc(C(=O)COC(=O)c2ccc(OC)c(OC)c2)cc1OC | 8 | -1 | 0 | 1 | . | 3
COC(=O)C1=COC(OC2OC(CO)C(O)C(O)C2O)C2C(C)CC(=O)C12 (stereo unspecified) | 3 | 35* | . | -10 | . | 2
Cc1ccc(S(=O)(=O)Nc2ccc3c(c2)CC(=O)N([C@@H](C)CO)C[C@H](C)[C@H](CN(C)S(=O)(=O)c2cn(C)cn2)O3)cc1 | -1 | -4 | 5 | -3 | -24 | -4
O=[N+]([O-])c1cccc(N=NNc2cccc([N+](=O)[O-])c2)c1 | . | . | -27* | -8 | . | -2
CCc1nc2oc3ccccc3c(=O)c2c(=O)n1-c1ccc(C)cc1 | 2 | 7 | -42 | -11 | . | 4
CC(=O)N(C)C[C@@H]1Oc2cc(-c3ccc(C#N)cc3)ccc2S(=O)(=O)N([C@H](C)CO)C[C@@H]1C | 12 | 0 | -3 | 39 | + | 7
CCOC(=O)/C(C#N)=C/c1c(N2CCN(c3cccc(Cl)c3)CC2)nc2c(C)cccn2c1=O | -1 | 53* | 9 | -12 | 3 | -1
Cc1oc2c(c(C)cc3oc(=O)c(CC(=O)N[C@H](C(=O)O)C(C)C)c(C)c32)c1C | . | -3 | -11 | -8 | 15 | 35*
COc1ccccc1-c1cn(CC[C@@H]2CC[C@@H](NC(=O)c3cnccn3)[C@H](CO)O2)nn1 | -1 | -2 | 0 | -3 | -2 | -1
c1ccc(-n2c(SCc3nc(-c4cccs4)no3)nnc2-c2ccco2)cc1 | 4 | 4 | -22* | -1 | 4 | 9
CCCNC(=O)Nc1ccc2c(c1)C(=O)N(C)[C@@H]1CC[C@H](CC(=O)O)O[C@H]1CO2 | 4 | . | 3 | . | -32 | .
O=S(=O)(N[C@H]1CC[C@H](CCn2cc(-c3ccccc3F)nn2)O[C@@H]1CO)c1ccc(F)cc1 | -8 | 0 | -7 | -2 | . | -3
Cc1c(/C(O)=C2\C(=O)C(=O)N(CCCN(C)C)C2c2ccccc2)cnn1-c1ccccc1 (stereo unspecified) | 82* | -3 | 20 | 14 | -7 | -1
SMILES | PGC1a acetyl inh | CASP6 VEID inh | rRNA inh HTS | S100A4 MyoIIA | ARNT-TACC3 inh | ERAP1 inh
CCCCNC(=O)CSc1nc2c(sc(=S)n2-c2cc(Cl)ccc2OC)c(=O)[nH]1 | . | 3 | -2 | 0 | -2 | 1
O=C(NCC[C@H]1CC[C@H](NS(=O)(=O)c2ccccc2)[C@@H](CO)O1)c1cc(Cl)cc(Cl)c1 | -21 | -1 | -9 | 76* | 6 | 0
COc1ccccc1S(=O)(=O)N[C@H]1CC[C@H](CC(=O)N2CCN(C)CC2)O[C@@H]1CO | 16 | -6 | 3 | 128* | 11 | 3
O=C(C[C@@H]1CC[C@@H](NC(=O)Nc2ccc3c(c2)OCO3)[C@H](CO)O1)NCc1ccc(F)cc1 | 7 | -2 | 3 | -2 | -9 | -3
CC(C)NC[C@@H]1[C@@H](c2ccc(C3=CCCCC3)cc2)[C@@H](CO)N1C(=O)CC1CC1 | . | . | -2 | . | . | .
CC(C)NC(=O)Nc1ccc2c(c1)CC(=O)N([C@H](C)CO)C[C@H](C)[C@H](CN(C)Cc1ccc(Oc3ccccc3)cc1)O2 | -5 | -1 | -8 | -3 | 2 | 4
O=C(CN1C(=O)CSC1=O)N1CCc2ccccc2C1 | -8 | . | . | . | 30* | .
Cn1c(=O)c2c(nc(N3CCOCC3)n2CCc2ccccc2)n(C)c1=O | 11 | -4 | 17 | -9 | -11 | 2
CCC(=O)N1CC[C@@H]2[C@H](CO)Nc3ccc(C#Cc4ccccc4)cc3[C@@H]21 | 5 | -2 | -3 | 4 | -10 | 1
NCC[C@@H]1CC[C@H](NC(=O)C2CCCC2)[C@H](CO)O1 | 3 | 2 | -2 | 2 | 23 | -2
Cc1ccc(-c2ccc3c(c2)O[C@@H](CN(C)C(=O)CC2CC2)[C@H](C)CN([C@@H](C)CO)S3(=O)=O)cc1 | -6 | -4 | -20 | -10 | 4 | -1
O=S(=O)(Nc1cccc2cccnc12)c1ccc(S(=O)(=O)N2CCCC2)cc1 | 1 | . | . | . | 67* | .
COc1ccc(S(=O)(=O)Nc2ccc3c(c2)C(=O)N([C@@H](C)CO)C[C@H](C)[C@@H](CN(C)C(=O)Nc2ccccc2)OCCCC[C@H](C)O3)cc1 | -6 | . | -6 | . | -9 | .
CCC(C(=O)NCCc1ccc(C)cc1)n1nc(C)c2c(C)n(-c3ccccc3)nc2c1=O (stereo unspecified) | 0 | 3 | -21* | -6 | 1 | 3
COc1cc2[nH]c(=S)nc(NCCC(C)C)c2cc1OC | . | 4 | -8 | 2 | 64* | 2
C[C@H](CO)N1C[C@H](C)[C@H](CN(C)Cc2ccc(C(=O)Nc3ccccc3N)cc2)OCCCC[C@H](C)Oc2ccc(NC(=O)C3CCCCC3)cc2C1=O | -2 | 0 | -1 | -6 | . | 1
Cc1ccc(N2CCN(/N=C/c3c(C)nn(-c4ccccc4)c3Cl)CC2)cc1 | . | 45* | 11 | 1 | . | -1
Nc1ccc(Sc2ccccc2Cl)nc1 | . | 43* | 33 | 4 | -17 | -5
CCCCNC(=O)C(OC(=O)c1ccccc1)c1ccco1 (stereo unspecified) | . | 1 | . | -7 | 7 | 1
